Source: ChEMBL document CHEMBL4616671, “Identification of N-Phenyl-7H-pyrrolo[2,3-d]pyrimidin-4-amine Derivatives as Novel, Potent, and Selective NF-κB Inducing Kinase (NIK) Inhibitors for the Treatment of Psoriasis” (J Med Chem, 2020)
Activity calls are given as the source filed them. No cut-off for these calls is given here.

Experiments:
[1] = Intrinsic clearance in human liver microsomes assessed per mg of protein incubated for 10 mins followed by potassium phosphate buffer addition and measured after 5 to 60 mins by LC-MS/MS analysis; format: ADME, Microsome; settings: read-out: CLH
In short: (§1)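 Rat, dog, monkey or human liver microsomes pre-incubated with compound at 37 °C for 10 min; reaction started after pre-warming and stopped at 5, 15, 30, 60 min with chilled quench containing tolbutamide and labetalol. No-cofactor control in 100 mM potassium phosphate for 60 min. LC-MS/MS analysis; first-order fit: k = −slope, T1/2 = 0.693/k, CLint = k/microsomal protein concentration.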

[2] = Elimination half life in rat liver microsomes incubated for 10 mins followed by potassium phosphate buffer addition and measured after 5 to 60 mins by LC-MS/MS analysis; format: ADME, Microsome; settings: read-out: beta t1/2; in short: as §1
[3] = biological target: Mitogen-activated protein kinase kinase kinase 14 (Mus musculus) (UniProt Q9WUL6); test: In vivo inhibition of NIK in po dosed C57 mouse model of IMQ-induced psoriasis assessed as reduction in P52 expression in back skin administered starting from day 3 post IMQ-challenge and measured 2 days post-last dose of IMQ by Western blot analysis; format: functional, organism-based
In short: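 IMQ-induced psoriasis in C57 mice, 5% cream daily for 7 days, oral dosing 60 or 120 mg/kg from day 3. Back-skin protein extracts probed by western blot for p100 and p52; band optical density normalized to GAPDH.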

[4] = Intrinsic clearance in monkey liver microsomes assessed as per mg of protein incubated for 10 mins followed by potassium phosphate buffer addition and measured after 5 to 60 mins by LC-MS/MS analysis; format: ADME, Macaca mulatta, Microsome; settings: rhesus monkey, read-out: CLH; in short: as §1
[5] = biological target: Mitogen-activated protein kinase kinase kinase 14 (Mus musculus) (UniProt Q9WUL6); test: Inhibition of NIK in mouse J774 cells assessed as reduction in LPS-induced TNFalpha mRNA level by SYBR green dye-based quantitative PCR analysis; format: cell-based
In short: (§2)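 LPS-stimulated J774 macrophages; mRNA quantified by qPCR using 4 µL cDNA plus 16 µL master mix per reaction. Mean ± SD of three biological replicates; significance by two-tailed Student's t-test against the model group.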

[6] = biological target: Leucine-rich repeat serine/threonine-protein kinase 2 (Homo sapiens, UniProt Q5S007); test: Inhibition of human LRRK2 using [RLGRDKYKTLRQIRQ] as substrate in presence of [gamma33P]ATP by hotspot assay
Mus musculus [7] = test: Protection against IMQ-induced dermatitis in C57 mouse model of psoriasis assessed as reduction in invasive erythema at 60 to 120 mg/kg, ig administered once daily starting from day 3 post IMQ-challenge and measured 2 days post-last dose of IMQ; format: functional, organism-based
In short: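 C57 mice given 5% imiquimod cream on the back once daily for 7 days; intragastric dosing 60 or 120 mg/kg once daily from day 3 to end, n = 6 per group. Dorsal skin phenotype assessed by imaging.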

Homo sapiens [8] = organism: Homo sapiens; test: Selectivity ratio of IC50 for human Aurora B to IC50 for human NIK
Mus musculus [9] = test: Suppression of epidermal and dermal cell proliferation in C57 mouse model of IMQ-induced psoriasis assessed as reduction in Ki67 expression in back skin psoriatic lesions at 60 mg/kg, ig administered starting from day 3 post IMQ-challenge and measured 2 days post-last dose of IMQ by immunohistochemical analysis relative to control; format: functional; settings: C57, topical
In short: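 C57 mice given 5% imiquimod cream on back skin q.d. for seven days. Gavage q.d. at 60 or 120 mg/kg from day 3, n = 6 per group. Back-skin frozen sections (6 µm) stained for Ki67 by IHC. % Ki67+ of total cells quantified and normalized to IMQ-only model group. Two-tailed t-test, mean ± SD.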

[10] = Intrinsic hepatic clearance in monkey; format: ADME, Macaca mulatta; settings: rhesus monkey, in vivo
In short: (§3)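 Scaled from microsomal intrinsic clearance: CLint,in vitro × microsomal protein per g liver × liver weight per kg body weight.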

[11] = Half life in Sprague-Dawley rat at 10 mg/kg, po administered via gavage by LC-MS/MS analysis; format: ADME, organism-based; settings: in vivo
J774 [12] = test: Antiinflammatory activity in mouse J774 cells assessed as reduction in LPS-induced NOS2 mRNA level by SYBR green dye-based quantitative PCR analysis; format: functional, cell-based; in short: as §2
J774 [13] = test: Antiinflammatory activity in mouse J774 cells assessed as reduction in LPS-induced CCL3 mRNA level by SYBR green dye-based quantitative PCR analysis; format: functional, cell-based; in short: as §2
[14] = Intrinsic hepatic clearance in dog; format: ADME, Canis lupus familiaris; settings: in vivo; in short: as §3
J774 [15] = test: Antiinflammatory activity in mouse J774 cells assessed as reduction in LPS-induced IL23 mRNA level by SYBR green dye-based quantitative PCR analysis; format: functional, cell-based; in short: as §2
[16] = Cmax in Sprague-Dawley rat at 10 mg/kg, po administered via gavage measured at 0.833 hrs by LC-MS/MS analysis; format: ADME, organism-based; parameters: dose 10 mg/kg, route oral; settings: in vivo
[17] = biological target: T1, Mitogen-activated protein kinase kinase kinase 14 (Homo sapiens, UniProt Q99558); test: Inhibition of human NIK using myelin basic protein as substrate in presence of [gamma33P]ATP by hotspot assay
Target sequence in this assay (Q99558 whole entry): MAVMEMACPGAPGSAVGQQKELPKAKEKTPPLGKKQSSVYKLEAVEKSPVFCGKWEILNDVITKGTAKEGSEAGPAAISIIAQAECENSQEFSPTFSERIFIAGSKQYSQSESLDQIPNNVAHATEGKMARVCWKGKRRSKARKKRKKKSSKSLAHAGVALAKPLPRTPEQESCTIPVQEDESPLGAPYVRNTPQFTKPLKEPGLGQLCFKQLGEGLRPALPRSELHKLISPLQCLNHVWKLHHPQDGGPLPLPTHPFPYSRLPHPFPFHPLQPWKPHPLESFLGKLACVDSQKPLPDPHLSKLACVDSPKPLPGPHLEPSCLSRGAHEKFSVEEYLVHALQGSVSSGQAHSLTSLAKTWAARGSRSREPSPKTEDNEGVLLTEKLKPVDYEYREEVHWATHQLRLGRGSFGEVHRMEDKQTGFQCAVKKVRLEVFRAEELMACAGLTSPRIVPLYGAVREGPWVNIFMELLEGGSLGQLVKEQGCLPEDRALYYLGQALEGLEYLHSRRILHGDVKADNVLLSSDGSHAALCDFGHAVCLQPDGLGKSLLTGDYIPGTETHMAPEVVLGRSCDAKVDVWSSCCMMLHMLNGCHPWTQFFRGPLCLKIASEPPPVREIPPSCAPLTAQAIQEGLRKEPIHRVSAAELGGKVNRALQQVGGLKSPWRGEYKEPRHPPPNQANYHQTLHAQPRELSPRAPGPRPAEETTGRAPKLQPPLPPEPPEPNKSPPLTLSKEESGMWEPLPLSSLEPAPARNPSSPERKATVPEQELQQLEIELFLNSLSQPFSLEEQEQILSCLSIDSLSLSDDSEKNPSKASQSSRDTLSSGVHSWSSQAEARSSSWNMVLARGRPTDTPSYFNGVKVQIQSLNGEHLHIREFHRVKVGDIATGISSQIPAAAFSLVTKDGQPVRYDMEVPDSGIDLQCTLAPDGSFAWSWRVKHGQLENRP

Mus musculus [18] = test: Suppression of IMQ-induced psoriasis in C57 mouse assessed as reduction in spleen index at 120 mg/kg, ig administered once daily starting from day 3 post IMQ-challenge and measured 2 days post-last dose of IMQ; format: functional, organism-based
In short: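 IMQ-induced C57 mice (5% cream daily 7 days; i.g. daily from day 3 at the stated dose, n = 6). Spleen weighed per mouse at end of study.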

[19] = Intrinsic hepatic clearance in rat; format: ADME; settings: in vivo; in short: as §3
Homo sapiens [20] = organism: Homo sapiens; test: Selectivity ratio of IC50 for human ACK1 to IC50 for human NIK
Mus musculus [21] = test: Suppression of IMQ-induced epidermal acanthosis in ig dosed C57 mouse model of psoriasis assessed as reduction in epidermal thickness administered once daily starting from day 3 post IMQ-challenge and measured 2 days post-last dose of IMQ by hematoxylin-eosin staining based confocal laser scanning microscopy; format: functional, organism-based
In short: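 IMQ-induced C57 mice (5% cream 7 days; 60 or 120 mg/kg i.g. daily from day 3, n = 6). Formalin-fixed, paraffin-embedded back skin cut at 3 µm and H&E stained. Epidermal thickness measured in six randomly chosen fields; blind evaluation by two pathologists.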

[22] = Elimination half life in human liver microsomes incubated for 10 mins followed by potassium phosphate buffer addition and measured after 5 to 60 mins by LC-MS/MS analysis; format: ADME, Microsome; settings: read-out: beta t1/2; in short: as §1
[23] = biological target: T1, Mitogen-activated protein kinase kinase kinase 14; test: Inhibition of NIK in human BEAS2B cells assessed as reduction in LPS-induced IL-6 level preincubated for 8 hrs followed by LPS stimulation and measured after 24 hrs by ELISA; format: cell-based
In short: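 BEAS-2B cells were grown in DMEM with 10% FBS, seeded at 5000 cells/well, and cultured 24 h at 37 °C in 5% CO2. Compounds were given at 7 concentrations from 10 μM to 0.014 μM (3 replicate wells), with dexamethasone as positive control. After 8 h, LPS (20 μg/mL solution) was added for 24 h. Supernatant IL-6 was read by human IL-6 ELISA; two biological replicates.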
Target sequence in this assay (Q99558 whole entry, looked up): as the sequence (Q99558 whole entry) above

Activated CDC42 kinase 1 = Activated CDC42 kinase 1 (Homo sapiens, UniProt Q07912); test: Inhibition of human ACK1 using [EAIYAAPFAKKK] as substrate in presence of [gamma33P]ATP by hotspot assay
[24] = AUC (0 to infinity) in Sprague-Dawley rat at 1 mg/kg, iv administered as single bolus dose by LC-MS/MS analysis; format: ADME, organism-based; parameters: dose 1 mg/kg, time infinity, route intravenous; settings: in vivo
In short: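 Single IV bolus in SD rats, 3 per group, in DMSO:PEG200:saline 20:20:60 (v/v/v), 0.2 mg/mL. Plasma protein-precipitated with ACN containing internal standards, then quantified by LC-MS/MS. AUC0-∞ from concentration-time profiles by linear trapezoidal rule, noncompartmental analysis. Mean ± SD of three rats.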

Sequence of Mitogen-activated protein kinase kinase kinase 14 (Mus musculus) (Q9WUL6 whole entry): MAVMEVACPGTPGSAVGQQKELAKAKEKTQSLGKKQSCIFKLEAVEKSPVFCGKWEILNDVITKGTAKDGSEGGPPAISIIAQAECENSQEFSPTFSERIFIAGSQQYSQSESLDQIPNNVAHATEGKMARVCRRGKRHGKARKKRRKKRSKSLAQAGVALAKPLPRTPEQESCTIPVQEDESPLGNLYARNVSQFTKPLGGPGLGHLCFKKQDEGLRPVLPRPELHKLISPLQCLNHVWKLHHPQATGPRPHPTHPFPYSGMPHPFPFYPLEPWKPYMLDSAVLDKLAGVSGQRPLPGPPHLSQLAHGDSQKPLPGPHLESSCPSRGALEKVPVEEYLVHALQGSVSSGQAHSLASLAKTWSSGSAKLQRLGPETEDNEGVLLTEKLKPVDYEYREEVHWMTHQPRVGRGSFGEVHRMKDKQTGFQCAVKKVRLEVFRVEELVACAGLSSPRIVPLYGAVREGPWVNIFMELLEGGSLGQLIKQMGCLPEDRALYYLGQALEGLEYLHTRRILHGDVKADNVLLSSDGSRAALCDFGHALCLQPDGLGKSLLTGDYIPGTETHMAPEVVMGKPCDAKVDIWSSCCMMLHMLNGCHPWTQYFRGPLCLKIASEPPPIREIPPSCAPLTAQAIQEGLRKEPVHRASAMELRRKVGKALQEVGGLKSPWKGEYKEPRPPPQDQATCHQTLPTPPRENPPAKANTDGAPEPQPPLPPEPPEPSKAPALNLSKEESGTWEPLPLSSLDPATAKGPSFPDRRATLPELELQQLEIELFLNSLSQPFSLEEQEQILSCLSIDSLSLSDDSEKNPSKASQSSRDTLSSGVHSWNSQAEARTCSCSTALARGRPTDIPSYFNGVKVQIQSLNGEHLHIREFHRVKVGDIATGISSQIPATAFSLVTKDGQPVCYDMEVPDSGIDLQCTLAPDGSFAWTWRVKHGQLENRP
Sequence of Leucine-rich repeat serine/threonine-protein kinase 2 (Q5S007 whole entry): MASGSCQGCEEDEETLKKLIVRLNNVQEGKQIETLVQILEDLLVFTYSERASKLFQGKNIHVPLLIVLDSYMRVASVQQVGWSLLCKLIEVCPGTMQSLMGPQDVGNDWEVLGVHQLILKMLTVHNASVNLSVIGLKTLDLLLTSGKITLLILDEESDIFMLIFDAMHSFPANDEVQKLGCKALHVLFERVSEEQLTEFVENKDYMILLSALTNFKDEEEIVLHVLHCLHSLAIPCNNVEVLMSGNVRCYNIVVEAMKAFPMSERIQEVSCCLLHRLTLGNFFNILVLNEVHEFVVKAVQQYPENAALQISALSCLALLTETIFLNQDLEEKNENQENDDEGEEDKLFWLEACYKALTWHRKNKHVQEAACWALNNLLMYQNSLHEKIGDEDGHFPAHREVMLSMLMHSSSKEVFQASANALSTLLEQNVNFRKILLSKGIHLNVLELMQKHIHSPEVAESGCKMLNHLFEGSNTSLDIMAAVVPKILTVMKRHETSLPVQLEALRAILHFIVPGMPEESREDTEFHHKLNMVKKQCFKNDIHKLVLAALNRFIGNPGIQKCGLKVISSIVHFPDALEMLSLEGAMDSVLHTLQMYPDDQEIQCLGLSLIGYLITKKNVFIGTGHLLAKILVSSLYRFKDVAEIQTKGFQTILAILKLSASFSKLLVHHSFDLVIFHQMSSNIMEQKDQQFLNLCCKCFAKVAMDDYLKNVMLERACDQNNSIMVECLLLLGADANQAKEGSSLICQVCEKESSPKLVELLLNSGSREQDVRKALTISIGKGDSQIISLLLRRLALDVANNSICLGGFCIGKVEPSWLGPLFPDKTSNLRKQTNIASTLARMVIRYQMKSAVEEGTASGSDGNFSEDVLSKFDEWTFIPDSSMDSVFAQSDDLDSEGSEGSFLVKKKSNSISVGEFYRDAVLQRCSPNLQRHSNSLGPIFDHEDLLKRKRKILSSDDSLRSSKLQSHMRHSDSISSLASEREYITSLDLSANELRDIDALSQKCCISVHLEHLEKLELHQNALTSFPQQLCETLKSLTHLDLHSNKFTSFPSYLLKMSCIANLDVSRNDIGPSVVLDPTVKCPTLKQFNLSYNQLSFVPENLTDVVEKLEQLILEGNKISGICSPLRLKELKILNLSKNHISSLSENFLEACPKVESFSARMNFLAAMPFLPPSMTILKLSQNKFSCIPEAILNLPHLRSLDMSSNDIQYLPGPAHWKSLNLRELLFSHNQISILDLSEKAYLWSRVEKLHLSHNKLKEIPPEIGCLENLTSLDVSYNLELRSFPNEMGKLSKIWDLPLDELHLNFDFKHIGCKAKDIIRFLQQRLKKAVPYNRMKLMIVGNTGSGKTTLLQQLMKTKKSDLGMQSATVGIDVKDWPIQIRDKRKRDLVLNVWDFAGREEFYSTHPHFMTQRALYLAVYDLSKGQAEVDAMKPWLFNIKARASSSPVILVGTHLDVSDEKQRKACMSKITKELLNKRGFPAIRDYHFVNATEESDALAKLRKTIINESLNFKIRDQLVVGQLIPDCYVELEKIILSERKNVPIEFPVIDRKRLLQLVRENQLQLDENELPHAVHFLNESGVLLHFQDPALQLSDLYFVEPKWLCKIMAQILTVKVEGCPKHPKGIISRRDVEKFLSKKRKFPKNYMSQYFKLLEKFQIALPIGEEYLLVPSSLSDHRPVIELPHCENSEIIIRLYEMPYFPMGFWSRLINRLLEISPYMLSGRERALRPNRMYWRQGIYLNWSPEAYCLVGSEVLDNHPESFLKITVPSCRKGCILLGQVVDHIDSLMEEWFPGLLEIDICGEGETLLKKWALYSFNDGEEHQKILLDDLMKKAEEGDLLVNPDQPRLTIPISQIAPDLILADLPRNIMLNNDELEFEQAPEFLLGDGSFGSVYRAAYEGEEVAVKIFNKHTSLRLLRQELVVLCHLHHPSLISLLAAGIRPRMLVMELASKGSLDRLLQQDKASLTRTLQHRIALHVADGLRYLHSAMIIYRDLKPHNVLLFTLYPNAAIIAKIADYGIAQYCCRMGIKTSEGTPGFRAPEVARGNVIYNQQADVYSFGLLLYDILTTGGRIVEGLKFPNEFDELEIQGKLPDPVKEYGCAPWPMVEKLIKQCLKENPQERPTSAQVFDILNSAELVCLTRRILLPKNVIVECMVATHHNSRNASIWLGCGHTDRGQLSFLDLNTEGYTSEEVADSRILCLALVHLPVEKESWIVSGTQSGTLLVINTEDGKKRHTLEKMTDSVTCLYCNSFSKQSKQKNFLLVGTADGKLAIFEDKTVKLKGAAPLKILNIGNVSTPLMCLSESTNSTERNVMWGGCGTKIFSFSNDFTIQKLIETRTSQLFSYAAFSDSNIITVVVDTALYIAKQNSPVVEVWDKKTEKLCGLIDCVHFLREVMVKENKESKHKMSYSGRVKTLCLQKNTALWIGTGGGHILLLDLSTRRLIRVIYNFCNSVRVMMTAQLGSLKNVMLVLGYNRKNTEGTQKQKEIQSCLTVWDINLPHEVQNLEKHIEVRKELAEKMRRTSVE

- microsomal CLint [1]: 32.4 µL/min/mg
- half-life [2]: 30.8 min
- inhibition [3]: Dose-dependent effect
- microsomal CLint [4]: 76.8 µL/min/mg
- inhibition [5]: Active
- IC50 [6]: 94.6 nM
- Ratio IC50 (Homo sapiens [8]): 4 to 20
- CLH [10]: 111 mL/min/kg
- half-life [11]: 83.4 min
- CLH [14]: 62.4 mL/min/kg
- Cmax [16]: 772 ng/mL
- IC50 [17]: 9.7 nM
- CLH [19]: 81 mL/min/kg
- Ratio IC50 (Homo sapiens [20]): 4 to 20
- half-life [22]: 42.9 min
- inhibition [23]: Dose-dependent effect
- IC50 (Activated CDC42 kinase 1): 192 nM
- AUC(0-inf) [24]: 419 ng·h/mL
Structure (SMILES): CC(O)(C#Cc1ccc(N2CCOCC2)c(Nc2ncnc3[nH]ccc23)c1)c1nccs1 (racemic)
- Activity (Mus musculus [7]): Active
- inhibition in vivo at 60 mg/kg (Mus musculus [9]): 55%
- Activity (J774 [12]): Active
- Activity (J774 [13]): Active
- Activity (J774 [15]): Active
- inhibition (Mus musculus [18]): Active
- inhibition (Mus musculus [21]): Dose-dependent effect
